Test system: Ramos
Assay: Induction of apoptosis in human Ramos cells assessed as early apoptotic cells at 10 uM after 72 hrs by Annexin V-FITC/propidium iodide staining based flow cytometry (reference value: 0.0%)
Format: functional
Details: not given

Row | Structure (SMILES) | Activity
1 | C=CC(=O)Nc1cccc(Nc2nc(Nc3ccc(OCCOC)cc3)ncc2F)c1 [SPEBRUTINIB] | 21.1%
2 | C=CC(=O)N1CCC[C@@H](n2nc(-c3ccc(Oc4ccccc4)cc3)c3c(N)ncnc32)C1 [IBRUTINIB] | 37%

Test system: Ramos
Assay: Antiproliferative activity against human Ramos cells after 72 hrs by CCK-8 assay
Details: not given

Row | IC50 | Structure (SMILES)
3 | > 40 µM | C=CC(=O)Nc1cccc(Nc2nc(Nc3ccc(OCC(=O)N4CCOCC4)c(OC)c3)ncc2F)c1
4 | 7.31 µM | C=CC(=O)Nc1cccc(Nc2nc(Nc3ccc(OC)c(OCCCN4CCOCC4)c3)ncc2Cl)c1
5 | 22.6 µM | C=CC(=O)Nc1cccc(Nc2nc(Nc3ccc(OCCCN4CCN(C)CC4)cc3C)ncc2Cl)c1
6 | 2 µM | C=CC(=O)Nc1cccc(Nc2nc(Nc3ccc(OCCCN4CCOCC4)c(Cl)c3)ncc2Cl)c1
7 | 2.49 µM | C=CC(=O)Nc1cccc(Nc2nc(Nc3ccc(OCCCN4CCOCC4)c(OC)c3)ncc2Cl)c1
8 | 14.2 µM | C=CC(=O)Nc1cccc(Nc2nc(Nc3ccc(OCCOC)cc3)ncc2F)c1 [SPEBRUTINIB]

Row | Structure (SMILES) | IC50
9 | C=CC(=O)N1CCC[C@@H](n2nc(-c3ccc(Oc4ccccc4)cc3)c3c(N)ncnc32)C1 [IBRUTINIB] | 6.62 µM

Test system: PBMC
Assay: Cytotoxicity against human PBMCs assessed as induction of morphological changes at <10 uM after 24 hrs by AO/PI staining-based phase contrast microscopy
Format: cell-based
Details: not given

Row | Structure (SMILES) | Activity
10 | C=CC(=O)N1CCC[C@@H](n2nc(-c3ccc(Oc4ccccc4)cc3)c3c(N)ncnc32)C1 [IBRUTINIB] | 50%

Target: Tyrosine-protein kinase BTK (Homo sapiens, UniProt Q06187)
Sequence (Q06187 whole entry): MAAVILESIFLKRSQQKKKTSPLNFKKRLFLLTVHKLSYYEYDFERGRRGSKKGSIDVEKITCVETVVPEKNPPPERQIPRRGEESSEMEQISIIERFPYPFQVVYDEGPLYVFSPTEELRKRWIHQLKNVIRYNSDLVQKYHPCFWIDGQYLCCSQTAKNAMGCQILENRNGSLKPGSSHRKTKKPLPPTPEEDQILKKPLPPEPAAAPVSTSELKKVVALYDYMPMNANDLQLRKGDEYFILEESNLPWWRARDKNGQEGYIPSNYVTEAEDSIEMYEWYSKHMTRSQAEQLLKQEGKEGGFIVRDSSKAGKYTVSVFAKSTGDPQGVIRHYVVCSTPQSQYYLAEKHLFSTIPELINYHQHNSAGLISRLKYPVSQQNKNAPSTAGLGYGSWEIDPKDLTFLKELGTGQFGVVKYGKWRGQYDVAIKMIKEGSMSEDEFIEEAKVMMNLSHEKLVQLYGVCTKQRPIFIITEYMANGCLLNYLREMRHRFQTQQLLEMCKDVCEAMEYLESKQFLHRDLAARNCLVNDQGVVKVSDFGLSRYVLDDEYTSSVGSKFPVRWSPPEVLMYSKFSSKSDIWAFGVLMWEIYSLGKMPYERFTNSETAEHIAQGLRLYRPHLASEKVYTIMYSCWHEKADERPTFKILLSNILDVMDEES
Assay: Inhibition of recombinant full-length N-terminal His-tagged human BTK expressed in baculovirus infected Sf9 insect cells using Poly(4:1 Glu,Tyr) peptide substrate incubated for 60 mins by ADP-Glo luminescence assay
Details: not given

Row | IC50 | Structure (SMILES)
11 | 0.0171 µM | C=CC(=O)Nc1cccc(Nc2nc(Nc3ccc(OCC(=O)N4CCOCC4)c(OC)c3)ncc2F)c1
12 | 0.0008 µM | C=CC(=O)Nc1cccc(Nc2nc(Nc3ccc(OC)c(OCCCN4CCOCC4)c3)ncc2Cl)c1
13 | 0.0817 µM | C=CC(=O)Nc1cccc(Nc2nc(Nc3ccc(OCCCN4CCN(C)CC4)cc3C)ncc2Cl)c1
14 | 0.0007 µM | C=CC(=O)Nc1cccc(Nc2nc(Nc3ccc(OCCCN4CCOCC4)c(Cl)c3)ncc2Cl)c1
15 | 0.0313 µM | C=CC(=O)Nc1cccc(Nc2nc(Nc3ccc(OCCCN4CCOCC4)c(OC)c3)ncc2Cl)c1

Test system: NAMALVA
Assay: Antiproliferative activity against human NAMALWA cells after 72 hrs by CCK-8 assay
Format: functional, cell-based
Details: not given
In short: (§1)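 CCK-8 viability assay. Cells were seeded at 3000/well in RPMI-1640 with 10% FBS at 37 °C, 5% CO2, for 4 h before treatment. Exposure was 72 h at five concentrations (1.25, 5, 10, 20, 40 µM), each in five replicates. Absorbance was read at 450 nm. IC50 came from dose-response curves, as the mean of at least three separate experiments.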

Row | Structure (SMILES) | IC50
16 | C=CC(=O)Nc1cccc(Nc2nc(Nc3ccc(OCC(=O)N4CCOCC4)c(OC)c3)ncc2F)c1 | 15 µM
17 | C=CC(=O)Nc1cccc(Nc2nc(Nc3ccc(OC)c(OCCCN4CCOCC4)c3)ncc2Cl)c1 | 5.17 µM
18 | C=CC(=O)Nc1cccc(Nc2nc(Nc3ccc(OCCCN4CCN(C)CC4)cc3C)ncc2Cl)c1 | 24.6 µM
19 | C=CC(=O)Nc1cccc(Nc2nc(Nc3ccc(OCCCN4CCOCC4)c(Cl)c3)ncc2Cl)c1 | 19.4 µM
20 | C=CC(=O)Nc1cccc(Nc2nc(Nc3ccc(OCCCN4CCOCC4)c(OC)c3)ncc2Cl)c1 | 14.4 µM
21 | C=CC(=O)Nc1cccc(Nc2nc(Nc3ccc(OCCOC)cc3)ncc2F)c1 [SPEBRUTINIB] | 3.42 µM
22 | C=CC(=O)N1CCC[C@@H](n2nc(-c3ccc(Oc4ccccc4)cc3)c3c(N)ncnc32)C1 [IBRUTINIB] | 10.5 µM

Test system: Ramos
Assay: Induction of apoptosis in human Ramos cells assessed as late apoptotic cells at 10 uM after 72 hrs by Annexin V-FITC/propidium iodide staining based flow cytometry (reference value: 0.5%)
Format: functional
Details: not given

Row | Structure (SMILES) | Activity
23 | C=CC(=O)Nc1cccc(Nc2nc(Nc3ccc(OCCOC)cc3)ncc2F)c1 [SPEBRUTINIB] | 20.4%

Target: T1, Tyrosine-protein kinase JAK3 (Homo sapiens, UniProt P52333)
T1 sequence (P52333 whole entry): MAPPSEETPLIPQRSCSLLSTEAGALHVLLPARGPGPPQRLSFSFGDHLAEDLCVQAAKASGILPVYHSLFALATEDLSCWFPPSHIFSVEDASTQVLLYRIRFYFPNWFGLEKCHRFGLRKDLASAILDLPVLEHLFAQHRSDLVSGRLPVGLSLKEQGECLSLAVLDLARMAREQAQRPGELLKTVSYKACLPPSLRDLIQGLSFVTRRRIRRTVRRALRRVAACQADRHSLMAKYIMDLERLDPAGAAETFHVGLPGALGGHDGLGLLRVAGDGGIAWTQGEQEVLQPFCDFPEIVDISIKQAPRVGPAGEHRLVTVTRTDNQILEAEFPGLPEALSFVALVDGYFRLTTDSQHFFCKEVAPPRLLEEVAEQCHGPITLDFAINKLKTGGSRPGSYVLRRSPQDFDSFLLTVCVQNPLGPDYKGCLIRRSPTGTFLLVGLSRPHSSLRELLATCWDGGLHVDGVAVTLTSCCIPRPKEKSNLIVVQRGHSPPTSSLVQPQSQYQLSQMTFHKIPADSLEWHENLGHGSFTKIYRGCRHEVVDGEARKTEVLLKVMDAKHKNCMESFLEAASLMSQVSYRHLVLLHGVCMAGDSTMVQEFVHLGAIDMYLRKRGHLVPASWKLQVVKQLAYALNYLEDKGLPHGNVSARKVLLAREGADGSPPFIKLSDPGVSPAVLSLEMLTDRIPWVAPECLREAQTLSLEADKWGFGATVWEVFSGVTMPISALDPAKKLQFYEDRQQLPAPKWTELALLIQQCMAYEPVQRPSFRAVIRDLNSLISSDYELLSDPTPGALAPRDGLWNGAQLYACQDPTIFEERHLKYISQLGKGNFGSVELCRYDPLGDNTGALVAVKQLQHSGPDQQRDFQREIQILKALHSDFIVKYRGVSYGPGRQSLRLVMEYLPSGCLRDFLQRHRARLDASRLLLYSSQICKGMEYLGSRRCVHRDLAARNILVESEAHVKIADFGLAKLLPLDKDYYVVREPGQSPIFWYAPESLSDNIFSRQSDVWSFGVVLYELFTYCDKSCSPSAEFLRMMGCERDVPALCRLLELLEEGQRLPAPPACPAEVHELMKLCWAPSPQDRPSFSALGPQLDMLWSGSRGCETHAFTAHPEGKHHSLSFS
Assay: Inhibition of recombinant N-terminal GST-tagged human JAK3 (781 to end residues) expressed in baculovirus infected Sf9 insect cells using Poly(4:1 Glu,Tyr) peptide substrate incubated for 60 mins by ADP-Glo luminescence assay
Details: not given
In short: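 ADP-Glo luminescent kinase assay. The kinase reaction ran 60 min at room temperature in 1× kinase buffer. ADP-Glo reagent was added to stop the reaction and deplete ATP, followed by 40 min at room temperature. Detection reagent then converted ADP to ATP for a luciferase readout, followed by 30 min at room temperature. Luminescence was integrated over 0.5–1 s, and IC50 came from curve fitting.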

Row | IC50 | Structure (SMILES)
24 | 0.0112 µM | C=CC(=O)Nc1cccc(Nc2nc(Nc3ccc(OCC(=O)N4CCOCC4)c(OC)c3)ncc2F)c1
25 | 0.00069 µM | C=CC(=O)Nc1cccc(Nc2nc(Nc3ccc(OC)c(OCCCN4CCOCC4)c3)ncc2Cl)c1
26 | 0.0911 µM | C=CC(=O)Nc1cccc(Nc2nc(Nc3ccc(OCCCN4CCN(C)CC4)cc3C)ncc2Cl)c1
27 | 0.00106 µM | C=CC(=O)Nc1cccc(Nc2nc(Nc3ccc(OCCCN4CCOCC4)c(Cl)c3)ncc2Cl)c1
28 | 0.00677 µM | C=CC(=O)Nc1cccc(Nc2nc(Nc3ccc(OCCCN4CCOCC4)c(OC)c3)ncc2Cl)c1
29 | 0.0225 µM | C=CC(=O)Nc1cccc(Nc2nc(Nc3ccc(OCCOC)cc3)ncc2F)c1 [SPEBRUTINIB]

Test system: Raji
Assay: Antiproliferative activity against human Raji cells after 72 hrs by CCK-8 assay
Format: functional, cell-based
Details: not given
In short: as §1

Row | IC50 | Structure (SMILES)
30 | 11.2 µM | C=CC(=O)Nc1cccc(Nc2nc(Nc3ccc(OCC(=O)N4CCOCC4)c(OC)c3)ncc2F)c1
31 | 3.86 µM | C=CC(=O)Nc1cccc(Nc2nc(Nc3ccc(OC)c(OCCCN4CCOCC4)c3)ncc2Cl)c1
32 | 25 µM | C=CC(=O)Nc1cccc(Nc2nc(Nc3ccc(OCCCN4CCN(C)CC4)cc3C)ncc2Cl)c1
33 | 22.5 µM | C=CC(=O)Nc1cccc(Nc2nc(Nc3ccc(OCCCN4CCOCC4)c(Cl)c3)ncc2Cl)c1
34 | 5.92 µM | C=CC(=O)Nc1cccc(Nc2nc(Nc3ccc(OCCCN4CCOCC4)c(OC)c3)ncc2Cl)c1
35 | 25.3 µM | C=CC(=O)Nc1cccc(Nc2nc(Nc3ccc(OCCOC)cc3)ncc2F)c1 [SPEBRUTINIB]

Row | Structure (SMILES) | IC50
36 | C=CC(=O)N1CCC[C@@H](n2nc(-c3ccc(Oc4ccccc4)cc3)c3c(N)ncnc32)C1 [IBRUTINIB] | 20.9 µM

Test system: Ramos
Assay: Induction of apoptosis in human Ramos cells assessed as necrotic cells at 10 uM after 72 hrs by Annexin V-FITC/propidium iodide staining based flow cytometry (reference value: 0.7%)
Format: functional
Details: not given

Row | Structure (SMILES) | Activity
37 | C=CC(=O)Nc1cccc(Nc2nc(Nc3ccc(OCCOC)cc3)ncc2F)c1 [SPEBRUTINIB] | 4.3%
38 | C=CC(=O)N1CCC[C@@H](n2nc(-c3ccc(Oc4ccccc4)cc3)c3c(N)ncnc32)C1 [IBRUTINIB] | 0.1%

Test system: Ramos
Assay: Induction of apoptosis in human Ramos cells assessed as total apoptosis rate at 10 uM after 72 hrs by Annexin V-FITC/propidium iodide staining based flow cytometry relative to control
Details: not given

Row | Structure (SMILES) | Activity
39 | C=CC(=O)Nc1cccc(Nc2nc(Nc3ccc(OCCOC)cc3)ncc2F)c1 [SPEBRUTINIB] | 41.5%
40 | C=CC(=O)N1CCC[C@@H](n2nc(-c3ccc(Oc4ccccc4)cc3)c3c(N)ncnc32)C1 [IBRUTINIB] | 47.9%

Test system: Ramos
Assay: Induction of apoptosis in human Ramos cells assessed as viable cells at 10 uM after 72 hrs by Annexin V-FITC/propidium iodide staining based flow cytometry (reference value: 98.7%)
Format: functional
Details: read-out: Activity

Row | Structure (SMILES) | viability at 10 µM
41 | C=CC(=O)Nc1cccc(Nc2nc(Nc3ccc(OCCOC)cc3)ncc2F)c1 [SPEBRUTINIB] | 54.2%
42 | C=CC(=O)N1CCC[C@@H](n2nc(-c3ccc(Oc4ccccc4)cc3)c3c(N)ncnc32)C1 [IBRUTINIB] | 52%

— ChEMBL document CHEMBL4251566 (Eur J Med Chem, 2018)
